Activity and IC90 data for three compounds are collected here from ChEMBL document CHEMBL1157279, “8-methyl-pyridoxatin: A novel N-hydroxy pyridone from fungus OS-F61800 that induces erythropoietin in human cells” (1999).

Test [1] has as its system Hep 3B2. Nature of the test: Induction of erythropoietin gene expression in human Hep3B cells assessed as concentration resulting in five fold induction by luciferase reporter assay relative to control. It is filed as functional. The method in brief:
(§1)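 Hep3B epo-3 cells carrying an EPO-luciferase reporter; compounds tested at 0.1 to 30 µM, in triplicate in at least three experiments. Read-out is the ratio of light units with compound to a 0.5% DMSO vehicle control. TIR5x is the concentration giving fivefold induction; TIRmax is the minimum concentration giving maximum-fold induction. 10 µM CoCl2 served as positive control.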

Test [2] relates to Hep 3B2. Nature of the test: Induction of erythropoietin protein expression in human Hep3B cells assessed per ml of protein at 10 uM by ELISA relative to control. Format: functional. The gist of the method: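 Hep3B epo-3 cells incubated 24 h with compound at a single 10 µM; native EPO secreted into culture measured by human EPO ELISA kit, in mU/mL culture, against a 0.5% DMSO vehicle control; 10 µM CoCl2 as positive control.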

Test [3] is described as follows: Cytotoxicity against human Hep3B cells after 48 hrs by MTT assay. Format: functional, Hep 3B2. The method in brief:
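Hep3B epo-3 cells, 48 h exposure, standard MTT assay; value is concentration giving 90% inhibition (IC90).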

Test [4] relates to Hep 3B2. The test can be described thus: Induction of erythropoietin gene expression in human Hep3B cells assessed as concentration resulting in maximum fold induction by luciferase reporter assay relative to control. It is filed as functional. The gist of the method:
as §1

The source made the active and inactive calls. The calls are words filed in the database; no cut-off is given here.

With `Cc1cc(C2CCCCC2)n(O)c(=O)c1.NCCO` [CICLOPIROX OLAMINE], the Activity with Hep 3B2 [1] came out at 3 µM; in the test on Hep 3B2 [2], 99 mU/mL; with Hep 3B2 [4] it was 15 µM. Besides, the IC90 in test [3] is more than 20 µM.
As for `C=C[C@]1(C)C[C@H](C)C[C@H](C)[C@H]1c1c(OC)ccn(OC)c1=O`, the result in the test with Hep 3B2 [1] and in the test with Hep 3B2 [4] was inactive.
In the case of `C=C[C@]1(C)C[C@H](C)C[C@H](C)[C@H]1c1c(O)ccn(O)c1=O`, the Activity in the test with Hep 3B2 [1] turned out to be 0.3 µM; in the test on Hep 3B2 [2] it was 120 mU/mL; with Hep 3B2 [4] it was 0.7 µM. Further, the IC90 in test [3] is more than 20 µM.
